Molecular target: Integrin alpha-IIb/beta-3 (Homo sapiens, UniProt P05106+P08514)
Sequence (P05106 27-788 limits assumed): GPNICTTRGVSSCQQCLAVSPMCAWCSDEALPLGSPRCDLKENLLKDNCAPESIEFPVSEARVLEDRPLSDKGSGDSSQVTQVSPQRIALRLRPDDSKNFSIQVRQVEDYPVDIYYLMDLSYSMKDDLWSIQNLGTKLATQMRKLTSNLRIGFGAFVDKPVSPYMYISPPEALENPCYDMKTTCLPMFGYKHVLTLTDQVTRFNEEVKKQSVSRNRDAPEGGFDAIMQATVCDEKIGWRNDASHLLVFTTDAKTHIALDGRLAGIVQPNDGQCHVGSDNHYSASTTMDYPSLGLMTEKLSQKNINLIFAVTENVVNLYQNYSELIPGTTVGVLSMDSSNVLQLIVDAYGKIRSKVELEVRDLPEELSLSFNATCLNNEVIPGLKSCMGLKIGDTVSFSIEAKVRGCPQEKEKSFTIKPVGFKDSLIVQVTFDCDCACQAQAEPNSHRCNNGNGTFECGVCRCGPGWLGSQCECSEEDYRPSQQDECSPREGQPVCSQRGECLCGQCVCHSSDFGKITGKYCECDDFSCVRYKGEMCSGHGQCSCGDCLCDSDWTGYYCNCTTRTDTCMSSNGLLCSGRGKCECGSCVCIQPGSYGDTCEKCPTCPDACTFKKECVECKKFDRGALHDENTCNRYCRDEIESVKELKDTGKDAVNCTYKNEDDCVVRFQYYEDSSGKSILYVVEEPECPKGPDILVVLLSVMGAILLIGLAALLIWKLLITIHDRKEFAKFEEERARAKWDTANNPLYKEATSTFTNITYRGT
Sequence (P08514 32-887 limits assumed): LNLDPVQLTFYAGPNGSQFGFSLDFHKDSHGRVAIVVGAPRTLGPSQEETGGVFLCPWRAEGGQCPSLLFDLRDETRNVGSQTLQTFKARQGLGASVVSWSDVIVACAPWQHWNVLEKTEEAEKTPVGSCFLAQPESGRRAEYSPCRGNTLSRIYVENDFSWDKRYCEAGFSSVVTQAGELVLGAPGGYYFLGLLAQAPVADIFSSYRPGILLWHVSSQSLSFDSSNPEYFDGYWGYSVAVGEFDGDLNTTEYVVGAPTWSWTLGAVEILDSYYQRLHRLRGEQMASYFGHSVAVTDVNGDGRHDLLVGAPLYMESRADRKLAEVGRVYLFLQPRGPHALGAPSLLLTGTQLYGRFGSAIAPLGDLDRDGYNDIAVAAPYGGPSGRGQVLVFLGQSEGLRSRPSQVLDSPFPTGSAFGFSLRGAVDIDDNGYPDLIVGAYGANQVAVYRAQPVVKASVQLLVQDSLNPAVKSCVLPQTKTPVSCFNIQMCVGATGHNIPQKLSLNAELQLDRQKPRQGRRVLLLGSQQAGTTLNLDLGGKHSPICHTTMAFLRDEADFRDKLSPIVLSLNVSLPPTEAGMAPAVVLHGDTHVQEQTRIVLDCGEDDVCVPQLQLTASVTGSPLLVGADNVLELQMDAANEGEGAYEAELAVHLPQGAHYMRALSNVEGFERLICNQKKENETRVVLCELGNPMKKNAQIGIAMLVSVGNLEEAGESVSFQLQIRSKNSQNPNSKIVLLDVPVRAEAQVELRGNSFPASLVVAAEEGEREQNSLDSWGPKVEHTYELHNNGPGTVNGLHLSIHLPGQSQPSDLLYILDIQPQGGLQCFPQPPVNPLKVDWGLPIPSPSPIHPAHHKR
Sequence (P08514 891-1039 limits assumed): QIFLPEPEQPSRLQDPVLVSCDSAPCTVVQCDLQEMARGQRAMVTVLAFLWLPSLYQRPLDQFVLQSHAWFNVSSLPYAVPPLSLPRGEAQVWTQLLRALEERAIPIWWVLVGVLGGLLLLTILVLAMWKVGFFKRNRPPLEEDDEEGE
Assay: Inhibition of integrin alpha-2b-beta-3 receptor by ELISA
Assay type: protein-complex assay
How it was run: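 Solid-phase ELISA. Wells coated with fibrinogen (10 µg/mL) and blocked with 3% BSA in PBS/0.1% Tween 20 for 1 h at RT. Soluble αIIbβ3 (5 µg/mL) was incubated with serially diluted inhibitor in Tris pH 7.6, 150 mM NaCl, 1 mM MnCl2/MgCl2/CaCl2, 1 mg/mL BSA for 1 h at RT. Detection used anti-CD41b then anti-mouse-HRP, TMB, A450. IC50 was taken as the curve turning point.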
`CC(C)(C)CC(=O)N1C[C@H](OCC(=O)NC[C@H](NC(=O)C2(C)CCCCC2)C(=O)O)C[C@H]1CNc1ccccn1` showed an IC50 of over 50 µM.
Work on `O=C(CO[C@@H]1C[C@@H](CNc2ccccn2)N(C(=O)OCc2ccccc2)C1)NC[C@H](NS(=O)(=O)c1ccccc1)C(=O)O` yielded an IC50 of 12 µM.
`Cc1cc(C)c(C(=O)N[C@@H](CNC(=O)CO[C@@H]2C[C@@H](CNc3ccccn3)N(C(=O)OCc3ccccc3)C2)C(=O)O)c(C)c1` showed an IC50 of over 50 µM.
In the case of `CC1(C(=O)N[C@@H](CNC(=O)CO[C@@H]2C[C@@H](CNc3ccccn3)N(C(=O)OCc3ccccc3)C2)C(=O)O)CCCCC1`, the IC50 is reported as over 50 µM.
`COc1ccnc(NC[C@@H]2C[C@@H](OCC(=O)NC[C@H](NS(=O)(=O)c3c(C)cc(C)cc3C)C(=O)O)CN2C(=O)CC(C)(C)C)c1` showed an IC50 of 11 µM.
For `COc1ccnc(NC[C@@H]2C[C@@H](OCC(=O)NC[C@H](NC(=O)C3(C)CCCCC3)C(=O)O)CN2C(=O)CC(C)(C)C)c1`, the IC50 was over 50 µM.
With `COc1ccnc(NC[C@@H]2C[C@@H](OCC(=O)NC[C@H](NC(=O)C3(C)CCCCC3)C(=O)O)CN2C(=O)OCc2ccccc2)c1` the IC50 was over 50 µM.
`COc1ccnc(NC[C@@H]2C[C@@H](OCC(=O)NC[C@H](NC(=O)c3c(C)cc(C)cc3C)C(=O)O)CN2C(=O)OCc2ccccc2)c1` gave an IC50 of 50 µM.
`COc1ccnc(NC[C@@H]2C[C@@H](OCC(=O)NC[C@H](NC(=O)c3c(C)cc(C)cc3C)C(=O)O)CN2C(=O)CC(C)(C)C)c1` gave an IC50 of over 50 µM.
In the case of `COc1ccnc(NC[C@@H]2C[C@@H](OCC(=O)NC[C@H](NS(=O)(=O)c3c(C)cc(C)cc3C)C(=O)O)CN2C(=O)OCc2ccccc2)c1`, the IC50 is reported as 0.0077 µM.

Organism: Homo sapiens
Assay: Selectivity for integrin alpha5beta1 over alphaVbeta3 receptor
In the case of `Cc1cc(C)c(C(=O)N[C@@H](CNC(=O)CO[C@@H]2C[C@@H](CNc3ccccn3)N(C(=O)OCc3ccccc3)C2)C(=O)O)c(C)c1`, the Selectivity ratio is reported as 10000.

Organism: Homo sapiens
Assay: Selectivity for integrin alpha-5-beta-1 over alphaVbeta5 receptor
`Cc1cc(C)c(C(=O)N[C@@H](CNC(=O)CO[C@@H]2C[C@@H](CNc3ccccn3)N(C(=O)OCc3ccccc3)C2)C(=O)O)c(C)c1` gave a Selectivity ratio of 10000.

Molecular target: not listed separately
Assay: Inhibition of integrin alpha-3b-beta-1 receptor by ELISA
Set-up: species or system Homo sapiens
How it was run: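 Solid-phase ELISA. Wells coated with laminin (5 µg/mL) and blocked with 3% BSA/PBS-Tween. Soluble α3β1 (2 µg/mL) was incubated with serially diluted inhibitor in Tris pH 7.6, NaCl, 1 mM MnCl2, BSA, 0.05% Tween 20 for 1 h at RT. Detection used polyclonal anti-α3β1 then anti-rabbit-HRP, TMB/H2SO4, absorbance 450 nm. IC50 was taken as the inflection point.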
Compound `Cc1cc(C)c(C(=O)N[C@@H](CNC(=O)CO[C@@H]2C[C@@H](CNc3ccccn3)N(C(=O)OCc3ccccc3)C2)C(=O)O)c(C)c1` has an IC50 of 36 µM.
Work on `COc1ccnc(NC[C@@H]2C[C@@H](OCC(=O)NC[C@H](NC(=O)C3(C)CCCCC3)C(=O)O)CN2C(=O)CC(C)(C)C)c1` yielded an IC50 of 50 µM.
Work on `COc1ccnc(NC[C@@H]2C[C@@H](OCC(=O)NC[C@H](NC(=O)C3(C)CCCCC3)C(=O)O)CN2C(=O)OCc2ccccc2)c1` yielded an IC50 of 30 µM.
Compound `COc1ccnc(NC[C@@H]2C[C@@H](OCC(=O)NC[C@H](NC(=O)c3c(C)cc(C)cc3C)C(=O)O)CN2C(=O)OCc2ccccc2)c1` has an IC50 of 20 µM.
`COc1ccnc(NC[C@@H]2C[C@@H](OCC(=O)NC[C@H](NC(=O)c3c(C)cc(C)cc3C)C(=O)O)CN2C(=O)CC(C)(C)C)c1` showed an IC50 of 13 µM.

Molecular target: Integrin alpha-V/beta-5 (Homo sapiens, UniProt P06756+P18084)
Sequence (P06756 31-889 limits assumed): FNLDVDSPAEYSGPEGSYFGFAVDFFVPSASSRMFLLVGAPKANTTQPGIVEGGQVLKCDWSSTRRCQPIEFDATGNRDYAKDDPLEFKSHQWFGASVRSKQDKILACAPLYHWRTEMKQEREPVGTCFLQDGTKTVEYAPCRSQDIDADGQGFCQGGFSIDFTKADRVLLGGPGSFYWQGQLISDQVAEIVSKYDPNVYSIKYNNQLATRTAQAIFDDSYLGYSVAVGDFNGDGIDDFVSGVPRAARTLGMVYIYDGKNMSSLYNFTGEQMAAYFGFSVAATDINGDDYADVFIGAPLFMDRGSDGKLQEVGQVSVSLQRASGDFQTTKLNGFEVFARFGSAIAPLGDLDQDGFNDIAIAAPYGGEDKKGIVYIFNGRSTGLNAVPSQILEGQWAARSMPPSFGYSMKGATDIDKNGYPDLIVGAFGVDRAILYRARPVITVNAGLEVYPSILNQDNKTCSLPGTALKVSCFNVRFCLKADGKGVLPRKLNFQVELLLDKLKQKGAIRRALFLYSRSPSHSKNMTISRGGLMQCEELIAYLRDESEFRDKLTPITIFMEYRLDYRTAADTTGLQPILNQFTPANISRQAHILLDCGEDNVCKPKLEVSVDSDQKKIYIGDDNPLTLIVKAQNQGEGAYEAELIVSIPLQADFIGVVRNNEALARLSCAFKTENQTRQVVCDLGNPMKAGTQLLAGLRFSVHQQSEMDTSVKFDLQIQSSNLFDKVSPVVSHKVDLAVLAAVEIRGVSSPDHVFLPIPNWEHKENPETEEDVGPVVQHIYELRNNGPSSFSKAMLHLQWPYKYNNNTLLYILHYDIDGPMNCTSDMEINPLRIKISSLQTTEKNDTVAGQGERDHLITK
Sequence (P06756 891-1048 limits assumed): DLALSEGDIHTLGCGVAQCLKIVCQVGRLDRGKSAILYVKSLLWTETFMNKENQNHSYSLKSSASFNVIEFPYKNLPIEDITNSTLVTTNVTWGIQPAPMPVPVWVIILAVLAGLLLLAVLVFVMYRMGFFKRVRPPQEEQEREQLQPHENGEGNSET
Sequence (P18084 24-799 limits assumed): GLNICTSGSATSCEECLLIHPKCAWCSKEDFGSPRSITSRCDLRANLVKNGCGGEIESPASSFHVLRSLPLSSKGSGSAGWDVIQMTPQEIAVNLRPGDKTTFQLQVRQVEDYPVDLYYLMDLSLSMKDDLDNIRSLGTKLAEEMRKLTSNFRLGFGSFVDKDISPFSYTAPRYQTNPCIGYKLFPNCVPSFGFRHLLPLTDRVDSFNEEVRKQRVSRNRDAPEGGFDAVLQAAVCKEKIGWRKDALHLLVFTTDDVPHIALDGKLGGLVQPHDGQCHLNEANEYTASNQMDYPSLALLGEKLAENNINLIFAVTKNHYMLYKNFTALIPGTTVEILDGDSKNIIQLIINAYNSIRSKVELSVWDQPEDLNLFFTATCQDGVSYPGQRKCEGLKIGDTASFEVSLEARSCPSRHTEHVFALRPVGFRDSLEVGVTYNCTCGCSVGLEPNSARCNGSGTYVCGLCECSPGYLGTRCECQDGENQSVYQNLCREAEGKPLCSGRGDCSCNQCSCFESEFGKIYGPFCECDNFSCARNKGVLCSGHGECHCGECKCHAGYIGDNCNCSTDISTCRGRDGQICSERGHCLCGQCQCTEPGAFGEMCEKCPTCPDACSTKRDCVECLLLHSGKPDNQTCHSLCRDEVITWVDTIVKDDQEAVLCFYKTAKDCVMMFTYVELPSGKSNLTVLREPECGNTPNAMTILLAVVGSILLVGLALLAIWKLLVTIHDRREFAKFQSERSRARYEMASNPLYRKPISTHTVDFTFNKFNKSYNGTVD
Assay: Inhibition of integrin alpha-V-beta-5 receptor by ELISA
Assay type: protein-complex assay
How it was run: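 ELISA on vitronectin coating (5 µg/mL). Soluble αvβ5 (1.5 µg/mL) was incubated with serially diluted inhibitor for 1 h at RT in Tris pH 7.6, NaCl, 1 mM each MnCl2/MgCl2/CaCl2, BSA, 0.05% Tween 20. Detection used anti-αvβ5 and anti-mouse-HRP, TMB, A450. IC50 was the inflection point.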
In the case of `CC(C)(C)CC(=O)N1C[C@H](OCC(=O)NC[C@H](NC(=O)C2(C)CCCCC2)C(=O)O)C[C@H]1CNc1ccccn1`, the IC50 is reported as 2.3 µM.
For `O=C(CO[C@@H]1C[C@@H](CNc2ccccn2)N(C(=O)OCc2ccccc2)C1)NC[C@H](NS(=O)(=O)c1ccccc1)C(=O)O`, the IC50 was 0.26 µM.
With `Cc1cc(C)c(C(=O)N[C@@H](CNC(=O)CO[C@@H]2C[C@@H](CNc3ccccn3)N(C(=O)OCc3ccccc3)C2)C(=O)O)c(C)c1` the IC50 was 30 µM.
`CC1(C(=O)N[C@@H](CNC(=O)CO[C@@H]2C[C@@H](CNc3ccccn3)N(C(=O)OCc3ccccc3)C2)C(=O)O)CCCCC1` gave an IC50 of 0.55 µM.
Work on `COc1ccnc(NC[C@@H]2C[C@@H](OCC(=O)NC[C@H](NS(=O)(=O)c3c(C)cc(C)cc3C)C(=O)O)CN2C(=O)CC(C)(C)C)c1` yielded an IC50 of 0.029 µM.
For `COc1ccnc(NC[C@@H]2C[C@@H](OCC(=O)NC[C@H](NC(=O)C3(C)CCCCC3)C(=O)O)CN2C(=O)CC(C)(C)C)c1`, the IC50 was 4.3 µM.
Compound `COc1ccnc(NC[C@@H]2C[C@@H](OCC(=O)NC[C@H](NC(=O)C3(C)CCCCC3)C(=O)O)CN2C(=O)OCc2ccccc2)c1` has an IC50 of 3.1 µM.
For `COc1ccnc(NC[C@@H]2C[C@@H](OCC(=O)NC[C@H](NC(=O)c3c(C)cc(C)cc3C)C(=O)O)CN2C(=O)OCc2ccccc2)c1`, the IC50 was 2.7 µM.
For `COc1ccnc(NC[C@@H]2C[C@@H](OCC(=O)NC[C@H](NC(=O)c3c(C)cc(C)cc3C)C(=O)O)CN2C(=O)CC(C)(C)C)c1`, the IC50 was 6.8 µM.
Work on `COc1ccnc(NC[C@@H]2C[C@@H](OCC(=O)NC[C@H](NS(=O)(=O)c3c(C)cc(C)cc3C)C(=O)O)CN2C(=O)OCc2ccccc2)c1` yielded an IC50 of 0.019 µM.

Molecular target: T1, Integrin alpha-5/beta-1 (Homo sapiens, UniProt P05556+P08648)
Assay: Inhibition of integrin alpha-5-beta-1 receptor expressed in HEK293 cells
Assay type: cell-based
How it was run: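 HEK293 cells with endogenous α5β1 were tested for adhesion to fibronectin. IC50 was determined.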
`COc1ccnc(NC[C@@H]2C[C@@H](OCC(=O)NC[C@H](NC(=O)c3c(C)cc(C)cc3C)C(=O)O)CN2C(=O)CC(C)(C)C)c1` gave an IC50 of 0.05 µM.

Organism: Homo sapiens
Assay: Selectivity for integrin alpha-5-beta-1 over alpha2bbeta3 receptor
Compound `Cc1cc(C)c(C(=O)N[C@@H](CNC(=O)CO[C@@H]2C[C@@H](CNc3ccccn3)N(C(=O)OCc3ccccc3)C2)C(=O)O)c(C)c1` has a Selectivity ratio of 10000.

Molecular target: Integrin alpha-V/beta-3 (Homo sapiens, UniProt P05106+P06756)
Sequence (P05106 27-788 limits assumed): as the sequence (P05106 27-788 limits assumed) above
Sequence (P06756 31-889 limits assumed): as the sequence (P06756 31-889 limits assumed) above
Sequence (P06756 891-1048 limits assumed): as the sequence (P06756 891-1048 limits assumed) above
Assay: Inhibition of integrin alpha-V-beta-3 receptor by ELISA
Assay type: protein-complex assay
How it was run: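 Vitronectin-coated wells (1 µg/mL) were blocked with 3% BSA/PBS-Tween. Soluble αvβ3 (1 µg/mL) was incubated with serially diluted inhibitor for 1 h at RT in Tris/NaCl/MnCl2/BSA buffer. Binding was read with anti-αvβ3 plus anti-mouse-HRP, then TMB, absorbance 450 nm. IC50 was taken at the turning point of the inhibition curve.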
`CC(C)(C)CC(=O)N1C[C@H](OCC(=O)NC[C@H](NC(=O)C2(C)CCCCC2)C(=O)O)C[C@H]1CNc1ccccn1` gave an IC50 of 1.6 µM.
`O=C(CO[C@@H]1C[C@@H](CNc2ccccn2)N(C(=O)OCc2ccccc2)C1)NC[C@H](NS(=O)(=O)c1ccccc1)C(=O)O` showed an IC50 of 0.0063 µM.
For `Cc1cc(C)c(C(=O)N[C@@H](CNC(=O)CO[C@@H]2C[C@@H](CNc3ccccn3)N(C(=O)OCc3ccccc3)C2)C(=O)O)c(C)c1`, the IC50 was 30 µM.
`CC1(C(=O)N[C@@H](CNC(=O)CO[C@@H]2C[C@@H](CNc3ccccn3)N(C(=O)OCc3ccccc3)C2)C(=O)O)CCCCC1` gave an IC50 of 0.88 µM.
Compound `COc1ccnc(NC[C@@H]2C[C@@H](OCC(=O)NC[C@H](NS(=O)(=O)c3c(C)cc(C)cc3C)C(=O)O)CN2C(=O)CC(C)(C)C)c1` has an IC50 of 0.004 µM.
In the case of `COc1ccnc(NC[C@@H]2C[C@@H](OCC(=O)NC[C@H](NC(=O)C3(C)CCCCC3)C(=O)O)CN2C(=O)CC(C)(C)C)c1`, the IC50 is reported as 0.98 µM.
Work on `COc1ccnc(NC[C@@H]2C[C@@H](OCC(=O)NC[C@H](NC(=O)C3(C)CCCCC3)C(=O)O)CN2C(=O)OCc2ccccc2)c1` yielded an IC50 of 0.69 µM.
`COc1ccnc(NC[C@@H]2C[C@@H](OCC(=O)NC[C@H](NC(=O)c3c(C)cc(C)cc3C)C(=O)O)CN2C(=O)OCc2ccccc2)c1` showed an IC50 of 3.4 µM.
In the case of `COc1ccnc(NC[C@@H]2C[C@@H](OCC(=O)NC[C@H](NC(=O)c3c(C)cc(C)cc3C)C(=O)O)CN2C(=O)CC(C)(C)C)c1`, the IC50 is reported as 3.3 µM.
Work on `COc1ccnc(NC[C@@H]2C[C@@H](OCC(=O)NC[C@H](NS(=O)(=O)c3c(C)cc(C)cc3C)C(=O)O)CN2C(=O)OCc2ccccc2)c1` yielded an IC50 of 0.0024 µM.

Organism: Homo sapiens
Assay: Selectivity for integrin alpha5beta1 over alpha-3-beta-1 receptor
`Cc1cc(C)c(C(=O)N[C@@H](CNC(=O)CO[C@@H]2C[C@@H](CNc3ccccn3)N(C(=O)OCc3ccccc3)C2)C(=O)O)c(C)c1` showed a Selectivity ratio of 10000.

Molecular target: T1, Integrin alpha-5/beta-1
Assay: Inhibition of integrin alpha-5-beta-1 receptor by ELISA
Assay type: protein-complex assay
How it was run: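 Wells coated overnight at 4°C with fibronectin (0.25 µg/mL) at pH 9.6, then blocked with 3% BSA. Bound integrin was detected with anti-human-Fc-HRP, TMB, A450. IC50 was taken from the curve turning point.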
`CC(C)(C)CC(=O)N1C[C@H](OCC(=O)NC[C@H](NC(=O)C2(C)CCCCC2)C(=O)O)C[C@H]1CNc1ccccn1` showed an IC50 of 0.0014 µM.
In the case of `O=C(CO[C@@H]1C[C@@H](CNc2ccccn2)N(C(=O)OCc2ccccc2)C1)NC[C@H](NS(=O)(=O)c1ccccc1)C(=O)O`, the IC50 is reported as 0.086 µM.
Compound `Cc1cc(C)c(C(=O)N[C@@H](CNC(=O)CO[C@@H]2C[C@@H](CNc3ccccn3)N(C(=O)OCc3ccccc3)C2)C(=O)O)c(C)c1` has an IC50 of 0.0035 µM.
Work on `CC1(C(=O)N[C@@H](CNC(=O)CO[C@@H]2C[C@@H](CNc3ccccn3)N(C(=O)OCc3ccccc3)C2)C(=O)O)CCCCC1` yielded an IC50 of 0.0017 µM.
`COc1ccnc(NC[C@@H]2C[C@@H](OCC(=O)NC[C@H](NS(=O)(=O)c3c(C)cc(C)cc3C)C(=O)O)CN2C(=O)CC(C)(C)C)c1` gave an IC50 of 0.0009 µM.
In the case of `COc1ccnc(NC[C@@H]2C[C@@H](OCC(=O)NC[C@H](NC(=O)C3(C)CCCCC3)C(=O)O)CN2C(=O)CC(C)(C)C)c1`, the IC50 is reported as 0.00055 µM.
In the case of `COc1ccnc(NC[C@@H]2C[C@@H](OCC(=O)NC[C@H](NC(=O)C3(C)CCCCC3)C(=O)O)CN2C(=O)OCc2ccccc2)c1`, the IC50 is reported as 0.0008 µM.
`COc1ccnc(NC[C@@H]2C[C@@H](OCC(=O)NC[C@H](NC(=O)c3c(C)cc(C)cc3C)C(=O)O)CN2C(=O)OCc2ccccc2)c1` showed an IC50 of 0.00054 µM.
`COc1ccnc(NC[C@@H]2C[C@@H](OCC(=O)NC[C@H](NC(=O)c3c(C)cc(C)cc3C)C(=O)O)CN2C(=O)CC(C)(C)C)c1` gave an IC50 of 0.00055 µM.
In the case of `COc1ccnc(NC[C@@H]2C[C@@H](OCC(=O)NC[C@H](NS(=O)(=O)c3c(C)cc(C)cc3C)C(=O)O)CN2C(=O)OCc2ccccc2)c1`, the IC50 is reported as 0.0011 µM.
